Converted amounts (≈) assume the structure as drawn. The source made the active and inactive calls. The calls are words filed in the database; no cut-off is given here.
Columns and labels:
DLD-1 [1] = assay: Cytotoxicity against human DLD1 cells at 6.4 uM after 48 hrs by MTT assay; assay type: functional, cell-based
NCI/ADR-RES [2] = assay: Cytotoxicity against human NCI/ADR-RES cells at 5.2 uM after 48 hrs by MTT assay; assay type: functional, cell-based
[3] = molecular target: Induced myeloid leukemia cell differentiation protein Mcl-1 (Homo sapiens, UniProt Q07820); assay: Inhibition of MCL1 binding to Bak by FRET assay
Chain of Induced myeloid leukemia cell differentiation protein Mcl-1 (Q07820 whole entry): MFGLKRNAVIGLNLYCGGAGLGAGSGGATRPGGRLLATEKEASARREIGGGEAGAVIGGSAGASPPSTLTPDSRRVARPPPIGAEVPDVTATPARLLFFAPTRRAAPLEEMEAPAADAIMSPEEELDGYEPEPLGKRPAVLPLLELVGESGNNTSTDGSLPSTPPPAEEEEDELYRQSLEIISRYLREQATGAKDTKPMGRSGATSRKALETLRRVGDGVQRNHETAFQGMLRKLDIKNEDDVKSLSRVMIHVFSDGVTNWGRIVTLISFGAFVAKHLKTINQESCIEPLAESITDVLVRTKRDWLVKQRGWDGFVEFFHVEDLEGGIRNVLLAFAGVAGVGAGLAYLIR

NCI/ADR-RES [4] = assay: Cytotoxicity against human NCI/ADR-RES cells after 48 hrs by MTT assay; assay type: functional, cell-based
How it was run: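 NCI/ADR-RES (formerly MCF-7/ADR) is a multidrug-resistant human ovarian carcinoma line from the NCI-Frederick tumor/cell line repository. It was scored for inhibition of proliferation using a previously described protocol. Each sample was run at least three times to derive the final IC50.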

PANC-1 [5] = assay: Cytotoxicity against human PANC1 cells at 5.2 uM after 48 hrs by MTT assay; assay type: functional, cell-based
Candida albicans = assay: Antifungal activity against Candida albicans after 18 hrs by microdilution broth method; assay type: functional, organism-based
How it was run: (§1)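 Reference strains: S. aureus ATCC 29213, methicillin-resistant S. aureus ATCC 700787, P. aeruginosa ATCC 27853 and C. albicans ATCC 44506. Method as previously described elsewhere.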

Pseudomonas aeruginosa = assay: Antibacterial activity against Pseudomonas aeruginosa after 18 hrs by microdilution broth method; assay type: functional, organism-based; how it was run: as §1
PANC-1 [6] = assay: Cytotoxicity against human PANC1 cells at 6.4 uM after 48 hrs by MTT assay; assay type: functional, cell-based
Histone deacetylase 1 = Histone deacetylase 1 (Homo sapiens, UniProt Q13547); assay: Inhibition of human HDAC1 assessed as [3H]acetate release after 90 mins by scintillation counting
Chain of Histone deacetylase 1 (Q13547 whole entry): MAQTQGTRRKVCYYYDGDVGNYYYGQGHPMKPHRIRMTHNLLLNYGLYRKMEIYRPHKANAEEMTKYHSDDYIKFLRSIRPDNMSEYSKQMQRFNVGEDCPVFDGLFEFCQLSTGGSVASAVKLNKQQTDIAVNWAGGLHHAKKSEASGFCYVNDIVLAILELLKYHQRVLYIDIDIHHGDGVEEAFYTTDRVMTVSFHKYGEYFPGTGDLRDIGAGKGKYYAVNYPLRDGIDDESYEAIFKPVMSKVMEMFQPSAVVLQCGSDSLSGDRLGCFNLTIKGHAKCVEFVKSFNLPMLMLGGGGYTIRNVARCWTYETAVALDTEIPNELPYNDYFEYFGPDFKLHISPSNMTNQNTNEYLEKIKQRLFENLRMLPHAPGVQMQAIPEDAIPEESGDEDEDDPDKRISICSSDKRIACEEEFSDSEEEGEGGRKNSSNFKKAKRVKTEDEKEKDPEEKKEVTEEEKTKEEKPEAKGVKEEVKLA

Staphylococcus aureus [7] = assay: Antibacterial activity against methicillin-resistant Staphylococcus aureus after 18 hrs by microdilution broth method; assay type: functional; how it was run: as §1
DLD-1 [8] = assay: Cytotoxicity against human DLD1 cells at 5.2 uM after 48 hrs by MTT assay; assay type: functional, cell-based
Staphylococcus aureus [9] = assay: Antibacterial activity against Staphylococcus aureus after 18 hrs by microdilution broth method; assay type: functional; how it was run: as §1

O=C(O)c1cc(O)c2c(c1)C(=O)c1cc(O)c(Br)c(O)c1C2=O
Activity (DLD-1 [1]): inactive | Activity (NCI/ADR-RES [2]): inactive | Activity [3]: inactive | Activity (NCI/ADR-RES [4]): inactive | Activity (PANC-1 [5]): inactive | Activity (Candida albicans): inactive | Activity (Pseudomonas aeruginosa): inactive | Activity (PANC-1 [6]): inactive | Activity (Histone deacetylase 1): inactive | Activity (Staphylococcus aureus [7]): inactive | Activity (DLD-1 [8]): inactive | Activity (Staphylococcus aureus [9]): inactive

CCC[C@@H](O)Cc1c(Br)c(O)c2c(=O)c3c(O)cc(O)c4c5c(O)cc(O)c6c(=O)c7c(O)c(Br)c(C[C@H](C)O)c8c1c2c(c34)c(c65)c78 [GYMNOCHROME E]
Activity (DLD-1 [1]): inactive | IC50 (NCI/ADR-RES [4]): 3.5 µM | Activity (Candida albicans): inactive | Activity (Pseudomonas aeruginosa): inactive | Activity (PANC-1 [6]): inactive | IC50 (Histone deacetylase 1): 10.9 µM | MIC (Staphylococcus aureus [7]): 25 µg/mL (≈ 32.1 µM) | MIC (Staphylococcus aureus [9]): 25 µg/mL (≈ 32.1 µM)

O=C(O)c1cc(O)c2c(c1)C(=O)c1cc(O)cc(O)c1C2=O
Activity (DLD-1 [1]): inactive | Activity (NCI/ADR-RES [2]): inactive | Activity [3]: inactive | Activity (NCI/ADR-RES [4]): inactive | Activity (PANC-1 [5]): inactive | Activity (Candida albicans): inactive | Activity (Pseudomonas aeruginosa): inactive | Activity (PANC-1 [6]): inactive | Activity (Histone deacetylase 1): inactive | Activity (Staphylococcus aureus [7]): inactive | Activity (DLD-1 [8]): inactive | Activity (Staphylococcus aureus [9]): inactive

CCC[C@@H](O)Cc1c(Br)c(O)c2c(=O)c3c(O)c(Br)c(O)c4c5c(O)c(Br)c(O)c6c(=O)c7c(O)c(Br)c(C[C@H](O)CCC)c8c1c2c(c34)c(c65)c78 [GYMNOCHROME F]
Activity (NCI/ADR-RES [2]): inactive | IC50 [3]: 3.3 µM | Activity (PANC-1 [5]): inactive | Activity (Candida albicans): inactive | Activity (Pseudomonas aeruginosa): inactive | MIC (Staphylococcus aureus [7]): 12.5 µg/mL (≈ 13 µM) | Activity (DLD-1 [8]): inactive | MIC (Staphylococcus aureus [9]): 12.5 µg/mL (≈ 13 µM)

Reference: ChEMBL document CHEMBL1157063, “Gymnochromes E and F, cytotoxic phenanthroperylenequinones from a deep-water crinoid, Holopus rangii” (J Nat Prod, 2010)
